Measured values taken from ChEMBL document CHEMBL2062417, “Biotinylated quercetin as an intrinsic photoaffinity proteomics probe for the identification of quercetin target proteins” (Bioorg Med Chem, 2011).
Activity calls are given as the source filed them. The rule behind the calls is not given here.

Assays:
Casein kinase II = Casein kinase II (Homo sapiens, UniProt P19784+P67870+P68400); test: Inhibition of CK2 using RRRADDSDDDDD as substrate after 30 mins by PKLight assay; type: protein-complex assay
[1] = molecular target: Casein kinase II subunit alpha (Homo sapiens) (UniProt P68400); test: Binding affinity to CK2alpha at 150 uM followed by UV irradiation for 30 mins with Wood's glass filtered medium pressure mercury arc light by SDS-PAGE based pull down assay
Procedure, shortened: (§1)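 CK2 (17.5–70 nM) was mixed with 150 μM BioQ in 400 μL 10 mM PBS pH 7.2 with protease inhibitors, with or without 10 mM MgCl2 and 2 μM ATP. Samples were irradiated 30 min on ice (320–400 nm, peak 365 nm) or left unirradiated. Capture was on streptavidin agarose for 1 h, with washes in lysis buffer or 2% SDS Tris buffer, then boiling, SDS-PAGE and silver staining.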

Homo sapiens [2] = organism: Homo sapiens; test: Binding affinity to CK2 at 150 uM after 30 mins by silver staining based pull down assay; procedure, shortened: as §1
Homo sapiens [3] = organism: Homo sapiens; test: Binding affinity to CK2 at 150 uM followed by UV irradiation for 30 mins with Wood's glass filtered medium pressure mercury arc light by silver staining based pull down assay; procedure, shortened: as §1
Jurkat [4] = test: Binding affinity to quercetin binding protein in human Jurkat cells at 150 uM followed by UV irradiation for 30 mins with Wood's glass filtered medium pressure mercury arc light after cell lysis by SDS-PAGE based pull down assay
Procedure, shortened: (§2)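 Jurkat cells were grown in RPMI with 10% FBS (about 15×10^6 cells) and treated 2 h with 150 μM BioQ in 3% aqueous DMSO. They were heat-shocked at 43 °C for 30 min, recovered 1 h at 37 °C, and UV-irradiated (320–400 nm, peak 365 nm, 30 min, 4 °C) before or after sonication lysis. Streptavidin-agarose capture ran 1 h. Beads were washed ≥3× with lysis buffer or 2% SDS Tris pH 7.4, boiled, run on 12% SDS-PAGE and silver-stained.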

Jurkat [5] = test: Binding affinity to quercetin binding protein in human Jurkat cells at 150 uM after 30 mins followed by denaturing wash by SDS-PAGE based pull down assay in presence of heat shock; type: cell-based
Jurkat [6] = test: Binding affinity to quercetin binding protein in human Jurkat cells at 150 uM followed by UV irradiation for 30 mins with Wood's glass filtered medium pressure mercury arc light before cell lysis measured after denaturing wash by Western blotting based pull down assay in presence of heat shock
Procedure, shortened: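 Streptavidin pull-downs from heat-shocked, BioQ-treated (150 μM), UV-irradiated Jurkat cells received a 2% SDS wash. Proteins were transferred from SDS gels to nitrocellulose and blocked overnight in 3% BSA at 4 °C. Blots were probed 1 h with HRP-conjugated anti-biotin antibody and developed with 4-chloro-1-naphthol/0.01% H2O2, with no-UV and no-probe controls.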

[7] = molecular target: Heat shock protein HSP 90-alpha (Homo sapiens) (UniProt P07900); test: Binding affinity to HSP90AA1 in human Jurkat cells at 150 uM followed by UV irradiation for 30 mins with Wood's glass filtered medium pressure mercury arc light after cell lysis measured after denaturing wash by SDS-PAGE based pull down assay; procedure, shortened: as §2
[8] = molecular target: RuvB-like 2 (Homo sapiens) (UniProt Q9Y230); test: Binding affinity to RUVBL2 in human Jurkat cells at 150 uM followed by UV irradiation for 30 mins with Wood's glass filtered medium pressure mercury arc light after cell lysis measured after denaturing wash by SDS-PAGE based pull down assay; procedure, shortened: as §2
[9] = molecular target: ATP synthase F(1) complex subunit beta, mitochondrial (Homo sapiens) (UniProt P06576); test: Binding affinity to ATP5B in human Jurkat cells at 150 uM followed by UV irradiation for 30 mins with Wood's glass filtered medium pressure mercury arc light after cell lysis measured after denaturing wash by SDS-PAGE based pull down assay; procedure, shortened: as §2
[10] = molecular target: ATP synthase F(1) complex subunit alpha, mitochondrial (Homo sapiens) (UniProt P25705); test: Binding affinity to ATP5A1 in human Jurkat cells at 150 uM followed by UV irradiation for 30 mins with Wood's glass filtered medium pressure mercury arc light after cell lysis measured after denaturing wash by SDS-PAGE based pull down assay; procedure, shortened: as §2
[11] = molecular target: Actin, cytoplasmic 1 (Homo sapiens) (UniProt P60709); test: Binding affinity to ACTB in human Jurkat cells at 150 uM followed by UV irradiation for 30 mins with Wood's glass filtered medium pressure mercury arc light after cell lysis measured after denaturing wash by SDS-PAGE based pull down assay; procedure, shortened: as §2
[12] = molecular target: ATP synthase F(1) complex subunit beta, mitochondrial (Homo sapiens) (UniProt P06576); test: Binding affinity to ATP5B in human Jurkat cells at 150 uM followed by UV irradiation for 30 mins with Wood's glass filtered medium pressure mercury arc light prior to cell lysis measured after denaturing wash by SDS-PAGE based pull down assay; procedure, shortened: as §2
[13] = molecular target: ATP synthase F(1) complex subunit alpha, mitochondrial (Homo sapiens) (UniProt P25705); test: Binding affinity to ATP5A1 in human Jurkat cells at 150 uM followed by UV irradiation for 30 mins with Wood's glass filtered medium pressure mercury arc light prior to cell lysis measured after denaturing wash by SDS-PAGE based pull down assay; procedure, shortened: as §2
[14] = molecular target: ATP synthase F(1) complex subunit alpha, mitochondrial (Homo sapiens) (UniProt P25705); test: Binding affinity to ATP5A1 in human Jurkat cells at 150 uM followed by UV irradiation for 30 mins with Wood's glass filtered medium pressure mercury arc light prior to cell lysis measured after denaturing wash by LC-MS/MS based pull down assay
Procedure, shortened: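 Silver-stained bands from cells irradiated before lysis were excised, destained, reduced with 10 mM DTT, alkylated with 50 mM iodoacetamide and digested with trypsin overnight. Peptides were extracted in 1% TFA/50% acetonitrile. Nano-C18 LC used a 2–50% acetonitrile gradient with 0.1% formic acid over 50 min at 260 nL/min, followed by MS/MS identification.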

ATP synthase F(1) complex subunit alpha, mitochondrial (Homo sapiens), sequence (P25705 whole entry, one chain of several): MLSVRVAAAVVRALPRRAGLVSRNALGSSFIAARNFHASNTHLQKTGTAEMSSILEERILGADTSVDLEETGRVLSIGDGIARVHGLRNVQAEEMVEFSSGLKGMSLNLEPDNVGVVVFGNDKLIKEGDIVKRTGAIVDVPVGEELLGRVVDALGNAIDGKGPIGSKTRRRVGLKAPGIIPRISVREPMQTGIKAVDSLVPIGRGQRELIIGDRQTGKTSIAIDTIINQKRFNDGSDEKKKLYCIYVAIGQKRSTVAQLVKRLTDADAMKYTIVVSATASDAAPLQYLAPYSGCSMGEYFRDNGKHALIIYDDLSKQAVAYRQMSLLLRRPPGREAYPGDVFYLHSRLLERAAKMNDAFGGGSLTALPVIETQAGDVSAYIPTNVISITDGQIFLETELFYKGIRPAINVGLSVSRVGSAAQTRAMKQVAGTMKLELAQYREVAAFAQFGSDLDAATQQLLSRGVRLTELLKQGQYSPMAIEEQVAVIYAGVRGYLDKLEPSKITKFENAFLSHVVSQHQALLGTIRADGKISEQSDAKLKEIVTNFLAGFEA
ATP synthase F(1) complex subunit beta, mitochondrial (Homo sapiens), sequence (P06576 whole entry, one chain of several): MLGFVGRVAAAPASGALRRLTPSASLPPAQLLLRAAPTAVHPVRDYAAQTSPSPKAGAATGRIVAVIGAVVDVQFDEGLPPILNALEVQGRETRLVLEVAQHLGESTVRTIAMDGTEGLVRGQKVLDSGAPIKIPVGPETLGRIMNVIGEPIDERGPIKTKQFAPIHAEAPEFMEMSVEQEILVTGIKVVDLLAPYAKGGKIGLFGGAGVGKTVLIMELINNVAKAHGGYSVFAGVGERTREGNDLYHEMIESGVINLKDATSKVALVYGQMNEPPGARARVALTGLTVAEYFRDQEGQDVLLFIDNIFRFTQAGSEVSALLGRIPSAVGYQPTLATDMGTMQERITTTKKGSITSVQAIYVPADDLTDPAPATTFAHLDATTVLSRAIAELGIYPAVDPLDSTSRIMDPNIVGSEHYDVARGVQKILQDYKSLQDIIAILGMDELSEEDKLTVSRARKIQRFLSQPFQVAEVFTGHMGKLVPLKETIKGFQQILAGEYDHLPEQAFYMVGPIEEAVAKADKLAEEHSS
Casein kinase II, sequence (P67870 whole entry): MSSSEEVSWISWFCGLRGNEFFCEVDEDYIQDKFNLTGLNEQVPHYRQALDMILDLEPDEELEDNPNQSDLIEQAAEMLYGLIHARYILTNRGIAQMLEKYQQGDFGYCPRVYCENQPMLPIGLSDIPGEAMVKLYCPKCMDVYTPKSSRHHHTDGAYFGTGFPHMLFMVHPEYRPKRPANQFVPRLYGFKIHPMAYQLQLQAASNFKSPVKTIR
Casein kinase II, sequence (P68400 whole entry): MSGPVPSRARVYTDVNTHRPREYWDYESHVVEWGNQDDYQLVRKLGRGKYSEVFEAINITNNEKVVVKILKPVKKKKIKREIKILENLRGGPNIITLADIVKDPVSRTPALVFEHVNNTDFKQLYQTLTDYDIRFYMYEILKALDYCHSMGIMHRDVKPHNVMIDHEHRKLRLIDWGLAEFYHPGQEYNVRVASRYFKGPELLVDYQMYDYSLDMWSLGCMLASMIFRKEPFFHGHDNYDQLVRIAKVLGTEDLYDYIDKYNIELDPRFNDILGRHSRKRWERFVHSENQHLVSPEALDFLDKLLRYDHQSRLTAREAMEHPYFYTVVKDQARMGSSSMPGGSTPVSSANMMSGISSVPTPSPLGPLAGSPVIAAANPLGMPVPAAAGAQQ
Casein kinase II, sequence (P19784 whole entry): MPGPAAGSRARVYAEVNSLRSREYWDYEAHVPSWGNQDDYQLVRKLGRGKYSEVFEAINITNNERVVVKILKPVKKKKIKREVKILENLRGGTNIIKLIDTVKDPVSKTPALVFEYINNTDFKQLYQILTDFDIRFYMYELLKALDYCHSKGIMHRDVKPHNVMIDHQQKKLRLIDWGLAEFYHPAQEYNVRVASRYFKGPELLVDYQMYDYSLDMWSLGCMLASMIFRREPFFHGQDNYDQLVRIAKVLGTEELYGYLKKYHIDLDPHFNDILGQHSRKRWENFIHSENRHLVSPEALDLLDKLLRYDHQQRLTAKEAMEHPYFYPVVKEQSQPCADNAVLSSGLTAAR
RuvB-like 2 (Homo sapiens), sequence (Q9Y230 whole entry): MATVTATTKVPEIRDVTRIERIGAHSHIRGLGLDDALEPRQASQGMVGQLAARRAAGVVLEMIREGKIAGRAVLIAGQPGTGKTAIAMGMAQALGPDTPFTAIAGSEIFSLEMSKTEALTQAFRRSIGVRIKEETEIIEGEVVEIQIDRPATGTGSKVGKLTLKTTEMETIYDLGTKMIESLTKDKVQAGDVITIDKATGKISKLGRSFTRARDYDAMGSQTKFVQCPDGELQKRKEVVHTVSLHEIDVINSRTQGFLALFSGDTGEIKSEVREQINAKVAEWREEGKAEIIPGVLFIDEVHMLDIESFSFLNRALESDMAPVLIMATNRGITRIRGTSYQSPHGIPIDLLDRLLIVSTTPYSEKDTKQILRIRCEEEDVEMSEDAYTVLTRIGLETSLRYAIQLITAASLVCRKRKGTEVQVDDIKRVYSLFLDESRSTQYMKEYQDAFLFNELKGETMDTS
Casein kinase II subunit alpha (Homo sapiens), sequence (P68400 whole entry, looked up): as the sequence (P68400 whole entry) above

For `O=C(CCCC[C@@H]1SC[C@@H]2NC(=O)N[C@@H]21)NCCOCCOCCNC(=O)COc1cc(O)c2c(=O)c(O)c(-c3ccc(O)c(O)c3)oc2c1`, the IC50 (Casein kinase II) was 3.2 µM, the Activity [1] was “Active” and the Activity (Homo sapiens [2]) was “inactive”. For the same compound, the Activity (Homo sapiens [3]) was “inactive”, the Activity (Jurkat [4]) was “Active” and the Activity (Jurkat [5]) was “Active”. For the same compound, the Activity (Jurkat [6]) was “Active”, the Activity [7] was “Active” and the Activity [8] was “Active”. The Activity [9] was “Active”, the Activity [10] was “Active” and the Activity [11] was “Active”. The Activity [12] was “Active”, the Activity [13] was “Active” and the Activity [14] was “Active”.
